One data set relates to dengue virus type 2. The data set can be described thus: Antiviral activity against Dengue virus 2 Rega infected in African green monkey Vero cells assessed as reduction in viral yield after 4 days by qRT-PCR analysis. It counts as functional, organism-based. The procedure, abridged: (§1)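 Virus yield reduction in Vero cells (seeded 5×10^4/well). Next day infected with DENV (MOI 0.01) in assay medium (MEM, 2% FBS, 0.075% bicarbonate, 2 mM L-glutamine). After 1 h, input virus was removed and cells rinsed 3 times. Medium with 3- or 5-fold compound serial dilutions was then added. Incubation was 4 days (DENV-2, DENV-4) or 7 days (DENV-1, DENV-3). Supernatant viral RNA was measured by RT-qPCR, and EC50 obtained by logarithmic interpolation.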

The nature of data set [1]: (§2) Cytotoxicity against African green monkey Vero cells assessed as cell growth inhibition after 4 days by MTS/PMS method. The data set is classed as cell-based. The note with it: chlorocebus sabaeus, Vero cells. The procedure, abridged:
(§3)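 Cytotoxicity run as in the yield assay, but without virus. Vero cells (5×10^4/well) were exposed to 3- or 5-fold serial dilutions in MEM with 2% FBS. Viability was read by the MTS/PMS colorimetric method. CC50 was derived by logarithmic interpolation.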

Data set [2] in a line: Solubility of the compound in DMSO solution at pH 7.4. It counts as physicochemical. In short, it runs like this:
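Solubility measured at pH 7.4, starting from a DMSO solution.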

The subject of another data set is P-gp (MDR1). The data set is described as follows: (§4) Apparent permeability across apical to basolateral side in MDR1 transfected pig LLC-PK1 cells in absence of P-gp inhibitor GF120918. It counts as ADME, cell-based, Sus scrofa. The note with it: LLC-PK1. The procedure, abridged:
(§5)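 Permeability measured in MDR1-transfected LLC-PK1 cells without the P-gp inhibitor GF120918.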

The nature of data set [3]: Protein binding in human plasma. The data set is classed as ADME, cell-free. The settings on record: for fraction unbound: read-out: PPB (converted).
Data set [4] is described as follows: Protein binding in rat plasma. It counts as ADME, cell-free. The note with it: for fraction unbound: read-out: PPB (converted).
Data set [5] can be described thus: Drug metabolism in human liver microsomes after 15 mins. It counts as ADME, microsome. The note with it: for metabolised at 0.25 h: liver microsomes, read-out: Drug metabolism; for Drug metabolism: microsomes, 0.25 h. In short, it runs like this:
(§6)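 Percentage of compound metabolized after 15 min incubation with human or rat liver microsomes.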
(Liver microsomes are a subcellular fraction often used to study metabolism.)

Data set [6] is described as follows: Drug metabolism in rat liver microsomes after 15 mins. It counts as ADME, microsome. The settings on record: for metabolised at 0.25 h: liver microsomes, read-out: Drug metabolism; for Drug metabolism: microsomes, 0.25 h. In short, it runs like this: as §6
Another data set deals with T1, Cytochrome P450 1A2 (Homo sapiens, UniProt P05177).
T1 sequence (P05177 whole entry): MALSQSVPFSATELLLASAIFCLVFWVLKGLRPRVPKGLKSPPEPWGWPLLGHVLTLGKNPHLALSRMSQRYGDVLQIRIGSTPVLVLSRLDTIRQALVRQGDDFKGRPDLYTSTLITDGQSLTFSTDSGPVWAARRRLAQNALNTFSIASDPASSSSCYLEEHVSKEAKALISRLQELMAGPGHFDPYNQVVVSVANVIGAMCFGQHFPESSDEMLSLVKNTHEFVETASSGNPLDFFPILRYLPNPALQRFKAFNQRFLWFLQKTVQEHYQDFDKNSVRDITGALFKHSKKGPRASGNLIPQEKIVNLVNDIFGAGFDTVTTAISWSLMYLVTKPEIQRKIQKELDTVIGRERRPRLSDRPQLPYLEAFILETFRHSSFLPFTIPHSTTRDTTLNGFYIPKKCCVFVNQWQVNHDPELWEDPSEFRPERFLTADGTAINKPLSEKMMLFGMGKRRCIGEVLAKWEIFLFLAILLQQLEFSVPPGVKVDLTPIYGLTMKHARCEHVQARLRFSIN
The data set can be described thus: Inhibition of CYP1A2 (unknown origin). The data set is classed as ADME.

For a further data set, the target named is Cytochrome P450 2C19 (Homo sapiens, UniProt P33261). The data set can be described thus: Inhibition of CYP2C19 (unknown origin). The data set is classed as ADME.
Cytochrome P450 2C19, sequence (P33261 whole entry): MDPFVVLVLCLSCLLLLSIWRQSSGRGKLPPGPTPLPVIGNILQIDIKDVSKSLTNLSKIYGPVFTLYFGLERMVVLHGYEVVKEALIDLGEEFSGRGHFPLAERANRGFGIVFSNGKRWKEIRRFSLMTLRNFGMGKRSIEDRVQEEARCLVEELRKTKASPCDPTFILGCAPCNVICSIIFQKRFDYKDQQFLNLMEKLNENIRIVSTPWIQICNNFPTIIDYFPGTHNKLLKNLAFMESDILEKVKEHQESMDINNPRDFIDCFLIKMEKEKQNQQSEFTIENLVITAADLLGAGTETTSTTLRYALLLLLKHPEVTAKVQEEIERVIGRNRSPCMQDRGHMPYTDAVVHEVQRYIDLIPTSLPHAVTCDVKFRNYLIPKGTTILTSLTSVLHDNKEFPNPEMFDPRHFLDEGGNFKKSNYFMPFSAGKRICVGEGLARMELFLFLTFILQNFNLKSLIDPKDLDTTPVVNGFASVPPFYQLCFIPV
A further data set deals with Cytochrome P450 2C9 (Homo sapiens, UniProt P11712). The data set is described as follows: Inhibition of CYP2C9 (unknown origin). It counts as ADME.
Cytochrome P450 2C9, sequence (P11712 whole entry): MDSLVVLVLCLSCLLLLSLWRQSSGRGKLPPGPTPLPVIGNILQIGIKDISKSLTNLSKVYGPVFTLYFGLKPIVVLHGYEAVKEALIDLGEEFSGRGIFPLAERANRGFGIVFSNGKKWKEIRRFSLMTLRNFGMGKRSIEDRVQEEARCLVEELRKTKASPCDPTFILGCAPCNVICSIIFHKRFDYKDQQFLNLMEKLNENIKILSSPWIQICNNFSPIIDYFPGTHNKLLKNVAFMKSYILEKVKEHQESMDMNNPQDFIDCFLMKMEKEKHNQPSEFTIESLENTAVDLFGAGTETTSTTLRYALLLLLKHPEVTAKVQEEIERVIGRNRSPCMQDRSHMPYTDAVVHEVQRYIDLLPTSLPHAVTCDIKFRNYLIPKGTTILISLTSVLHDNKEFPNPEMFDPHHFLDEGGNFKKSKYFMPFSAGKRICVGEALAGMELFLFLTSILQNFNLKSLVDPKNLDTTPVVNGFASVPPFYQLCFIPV
In the next data set the target is Cytochrome P450 2D6 (Homo sapiens, UniProt P10635). The data set can be described thus: Inhibition of CYP2D6 (unknown origin). The data set is classed as ADME.
Cytochrome P450 2D6, sequence (P10635 whole entry): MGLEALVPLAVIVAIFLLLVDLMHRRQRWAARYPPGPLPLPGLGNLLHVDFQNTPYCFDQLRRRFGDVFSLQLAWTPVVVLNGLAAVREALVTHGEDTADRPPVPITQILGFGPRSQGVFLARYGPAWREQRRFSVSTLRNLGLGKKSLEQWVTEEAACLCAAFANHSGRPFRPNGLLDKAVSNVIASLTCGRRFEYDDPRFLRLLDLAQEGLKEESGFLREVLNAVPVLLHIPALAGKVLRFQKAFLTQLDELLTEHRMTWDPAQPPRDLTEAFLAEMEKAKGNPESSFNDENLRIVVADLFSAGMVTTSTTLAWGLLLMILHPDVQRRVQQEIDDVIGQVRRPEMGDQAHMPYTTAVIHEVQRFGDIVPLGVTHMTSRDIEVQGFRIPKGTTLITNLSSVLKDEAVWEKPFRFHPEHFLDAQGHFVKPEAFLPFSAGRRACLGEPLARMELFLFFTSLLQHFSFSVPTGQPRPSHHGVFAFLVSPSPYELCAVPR
The next data set has as its target Cytochrome P450 3A4 (Homo sapiens, UniProt P08684). The data set is described as follows: Inhibition of CYP3A4 (unknown origin). It counts as ADME.
For a further data set, the system named is dengue virus type 1. The data set can be described thus: Antiviral activity against Dengue virus 1 Djibouti D1/H/IMTSSA/98/606 infected in African green monkey Vero cells assessed as reduction in viral yield after 7 days by qRT-PCR analysis. It counts as functional, organism-based. The settings on record: Djibouti D1/H/IMTSSA/98/606, Vero, 168 h. In short, it runs like this:
as §1

Another data set deals with dengue virus type 3. The data set is described as follows: Antiviral activity against Dengue virus 3 H87 infected in African green monkey Vero cells assessed as reduction in viral yield after 7 days by qRT-PCR analysis. The settings on record: 168 h. The data set is classed as functional, organism-based. In short, it runs like this:
as §1
(In qPCR the cycle at which signal appears reflects the starting amount.)

Another data set relates to dengue virus type 4. The data set can be described thus: Antiviral activity against Dengue virus 4 DAKHD34460 infected in African green monkey Vero cells assessed as reduction in viral yield after 4 days by qRT-PCR analysis. The data set is classed as functional, organism-based. The note with it: 96 h. The procedure, abridged:
as §1

For data set [7], the target named is Voltage-gated inwardly rectifying potassium channel KCNH2 (Homo sapiens, UniProt Q12809). The data set can be described thus: Inhibition of human ERG.
Voltage-gated inwardly rectifying potassium channel KCNH2, sequence (Q12809 whole entry): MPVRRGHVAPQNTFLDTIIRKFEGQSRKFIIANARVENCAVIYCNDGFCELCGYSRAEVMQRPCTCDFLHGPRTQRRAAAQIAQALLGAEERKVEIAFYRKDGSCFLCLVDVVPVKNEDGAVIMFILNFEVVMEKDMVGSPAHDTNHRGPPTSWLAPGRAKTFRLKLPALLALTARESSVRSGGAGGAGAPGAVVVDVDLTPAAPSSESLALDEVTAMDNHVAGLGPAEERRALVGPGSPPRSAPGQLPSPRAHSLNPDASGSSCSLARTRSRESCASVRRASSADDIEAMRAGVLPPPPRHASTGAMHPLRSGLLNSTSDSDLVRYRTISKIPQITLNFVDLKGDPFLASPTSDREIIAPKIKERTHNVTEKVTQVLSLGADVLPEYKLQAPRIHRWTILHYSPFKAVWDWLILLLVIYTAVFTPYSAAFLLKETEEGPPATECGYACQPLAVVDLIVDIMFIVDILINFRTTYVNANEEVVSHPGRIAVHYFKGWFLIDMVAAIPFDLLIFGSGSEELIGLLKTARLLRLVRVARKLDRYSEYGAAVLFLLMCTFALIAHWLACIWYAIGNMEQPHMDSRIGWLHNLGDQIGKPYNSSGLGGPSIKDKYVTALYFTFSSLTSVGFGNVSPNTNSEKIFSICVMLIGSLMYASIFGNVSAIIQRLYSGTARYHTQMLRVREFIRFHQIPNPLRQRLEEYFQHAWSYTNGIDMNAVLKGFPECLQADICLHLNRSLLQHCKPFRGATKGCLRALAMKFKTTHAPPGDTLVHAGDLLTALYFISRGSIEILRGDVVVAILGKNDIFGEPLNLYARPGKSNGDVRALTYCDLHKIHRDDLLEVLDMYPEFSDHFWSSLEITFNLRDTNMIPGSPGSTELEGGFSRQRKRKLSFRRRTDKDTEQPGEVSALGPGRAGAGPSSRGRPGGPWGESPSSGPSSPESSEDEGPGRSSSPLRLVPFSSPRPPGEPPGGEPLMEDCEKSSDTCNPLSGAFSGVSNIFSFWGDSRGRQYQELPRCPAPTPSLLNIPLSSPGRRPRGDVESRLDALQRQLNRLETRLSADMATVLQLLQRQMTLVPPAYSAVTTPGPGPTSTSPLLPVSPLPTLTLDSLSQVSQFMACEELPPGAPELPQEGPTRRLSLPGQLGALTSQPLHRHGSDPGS
For data set [8], the system named is Salmonella typhimurium. The data set can be described thus: Mutagenicity in Salmonella typhimurium in presence of human liver S9 fraction by Ames test. The settings on record: salmonella enterica subsp. enterica serovar typhimurium. The data set is classed as toxicity, organism-based. (In general: The Ames test detects mutagens through reverse mutation in bacteria.)

The subject of data set [9] is Salmonella typhimurium. The data set is described as follows: Mutagenicity in Salmonella typhimurium in absence of human liver S9 fraction by Ames test. It counts as toxicity, organism-based. The note with it: salmonella enterica subsp. enterica serovar typhimurium.
For another data set, the system named is Vero. Described as §2. It counts as cell-based. The settings on record: chlorocebus sabaeus, vero, 96 h. The procedure, abridged: as §3
Data set [10] can be described thus: as §4. The data set is classed as ADME, cell-based, Sus scrofa. The settings on record: llc-pk1. The procedure, abridged: as §5

In brackets after ≈: the same amount, converted by molar mass.

Cytochrome P450 3A4, sequence (P08684 whole entry): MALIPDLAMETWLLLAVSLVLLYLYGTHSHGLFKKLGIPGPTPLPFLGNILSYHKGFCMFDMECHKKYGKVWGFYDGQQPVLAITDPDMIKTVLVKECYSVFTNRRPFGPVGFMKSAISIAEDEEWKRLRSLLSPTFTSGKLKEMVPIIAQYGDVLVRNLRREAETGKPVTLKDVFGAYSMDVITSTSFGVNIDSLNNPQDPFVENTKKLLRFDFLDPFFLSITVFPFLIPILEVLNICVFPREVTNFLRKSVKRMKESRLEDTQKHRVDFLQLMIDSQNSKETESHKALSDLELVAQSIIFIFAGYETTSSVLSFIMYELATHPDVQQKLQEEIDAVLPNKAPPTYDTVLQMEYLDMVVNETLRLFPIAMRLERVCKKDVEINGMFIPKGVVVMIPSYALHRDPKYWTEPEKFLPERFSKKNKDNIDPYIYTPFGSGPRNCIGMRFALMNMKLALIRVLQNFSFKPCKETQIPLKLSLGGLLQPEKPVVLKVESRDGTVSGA

For `COc1cccc(NC(C(=O)c2c[nH]c3ccccc23)c2nc3ccccc3o2)c1` (centres undefined), the EC50 in the data set on dengue virus type 2 (Dengue virus, Rega, Vero, 96 h) was 0.011 µM. In addition, in data set [1], the CC50 at 96 h was 13 µM. Moreover, the solubility in data set [2] (read-out: solubility) was determined as 1 µM (≈ 0.397 µg/mL). For the same molecule, the Papp A→B with P-gp (MDR1) worked out at 5.6 ×10⁻⁶ cm/s. Moreover, the fraction unbound was less than 0.002 in data set [3] and less than 0.004 in [4]. Besides, the metabolised at 0.25 h was found to be 19% in data set [5] and 99% in data set [6]. For the same molecule, the IC50 at Cytochrome P450 1A2 is 4.2 µM; on Cytochrome P450 2C19, 3.2 µM; on Cytochrome P450 2C9 it was 6.1 µM; at Cytochrome P450 2D6 it was greater than 10 µM; at Cytochrome P450 3A4 it was greater than 10 µM.

Turning to `COc1cc(NC(C(=O)c2c[nH]c3ccccc23)c2cccnc2)cc(OC)c1` (centres undefined), the EC50 was found to be 0.015 µM in the data set on dengue virus type 2 (Dengue virus, Rega, Vero, 96 h); 0.173 µM with dengue virus type 1; 0.31 µM in the data set on dengue virus type 3; 2.5 µM in the data set on dengue virus type 4. In addition, the CC50 at 96 h in data set [1] came to 69 µM.

For the molecule `COc1cncc(NC(C(=O)c2c[nH]c3ccccc23)c2ccccc2)c1` (centres undefined), in the data set with dengue virus type 2 (Dengue virus, Rega, Vero, 96 h), the EC50 came out at 0.036 µM. Also, the CC50 at 96 h in data set [1] was found to be 20 µM. For the same molecule, in data set [2] (read-out: solubility), the solubility is 42 µM (≈ 15 µg/mL). Moreover, the Papp A→B in the data set on P-gp (MDR1) was 4.7 ×10⁻⁶ cm/s. Moreover, the fraction unbound is 0.005 in [3] and 0.008 in data set [4]. For the same molecule, the metabolised at 0.25 h is 23% in data set [5] and 86% in [6]. Moreover, the IC50 stood at 3.5 µM in data set [7]; 2.8 µM against Cytochrome P450 1A2; 2.5 µM against Cytochrome P450 2C19; 3.3 µM against Cytochrome P450 2C9; 8.4 µM at Cytochrome P450 2D6; 0.05 µM against Cytochrome P450 3A4. Further, the Activity result in the data set on Salmonella typhimurium [8] and with Salmonella typhimurium [9] was “Non-Toxic” in each case.

Take `COc1cc(NC(C(=O)c2c[nH]c3ccc(F)cc23)c2ccccc2)cc(OC)c1` (centres undefined): the EC50 with dengue virus type 2 (Dengue virus, Rega, Vero, 96 h) worked out at 0.007 µM; in the data set with dengue virus type 1, 0.247 µM; in the data set with dengue virus type 3, 0.68 µM; in the data set with dengue virus type 4, 4.8 µM. Further, the CC50 at 96 h in data set [1] is 13 µM. The Activity entry in the data set with Salmonella typhimurium [8] and in the data set on Salmonella typhimurium [9] was “Non-Toxic” in each case.

With `COc1cc(NC(C(=O)c2c[nH]c3ccccc23)c2ccccc2)cc(OC)c1` (racemic), the EC50 in the data set on dengue virus type 2 (vero) came out at 0.007 µM. Further, in the data set on Vero, the CC50 worked out at 16 µM. Moreover, the Papp in data set [10] was determined as 7.5 ×10⁻⁶ cm/s. In addition, the PPB turned out to be 99.8% in data set [3] and 99.9% in data set [4]. Moreover, the Drug metabolism in data set [5] is 11%; in data set [6], 63%. Further, the IC50 in data set [7] is greater than 50 µM; on Cytochrome P450 1A2, 2.4 µM; on Cytochrome P450 2C19 it was 4 µM; on Cytochrome P450 2C9, 4.8 µM; against Cytochrome P450 2D6, greater than 10 µM; against Cytochrome P450 3A4, greater than 10 µM. The Activity result with Salmonella typhimurium [8] and in the data set on Salmonella typhimurium [9] was “Non-Toxic” in each case.

Take `COc1cc(NC(C(=O)c2c[nH]c3ccccc23)c2ccccc2)cc(OC)c1` (stereo in doubt; 12b): the EC50 in the data set on dengue virus type 2 (vero) turned out to be 0.348 µM. Besides, in the data set with Vero, the CC50 is 11 µM. Besides, the solubility in data set [2] was 9 µM (≈ 3.48 µg/mL). Further, in data set [10], the Papp came to 7.4 ×10⁻⁶ cm/s. In addition, the PPB in [3] is recorded as 99.9%; in [4] it was greater than 99.9%. The Drug metabolism in data set [5] is reported as 16%; in data set [6], 91%. The IC50 is 6.4 µM at Cytochrome P450 1A2; 3 µM against Cytochrome P450 2C19; 3 µM against Cytochrome P450 2C9; greater than 10 µM at Cytochrome P450 2D6; greater than 10 µM against Cytochrome P450 3A4.

By EC50 is commonly meant the midpoint of the concentration-response curve. As usually defined, the CC50 is the concentration at which the toxic effect on the cells reaches its halfway point. The term solubility denotes the dissolved amount per volume that the medium holds. The term Papp A→B denotes the apparent permeability from the apical to the basolateral side of a cell layer. The term IC50 denotes the concentration needed to halve the response being measured. By Papp is commonly meant the rate of passage across a membrane or cell layer, normalised by area and donor concentration.
